From ChEMBL document CHEMBL1140741, “Discovery of 4-aryl-4H-chromenes as a new series of apoptosis inducers using a cell- and caspase-based high throughput screening assay. 4. Structure-activity relationships of N-alkyl substituted pyrrole fused at the 7,8-positions” (J Med Chem, 2008)
Active and inactive are the calls of the source. No cut-off for these calls is given here.

Tests used:
[1] = tested on: T47D; test: Induction of apoptosis in human T47D cells assessed as caspase activation after 24 hrs by HTS assay; type: functional, cell-based
How it was run: (§1)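 Proprietary cell- and caspase-based HTS assay in ATCC-sourced cells; EC50 values given as mean ± SEM of three or more experiments.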

[2] = tested on: HCT-116; test: Induction of apoptosis in human HCT116 cells assessed as caspase activation after 24 hrs by HTS assay; type: functional, cell-based; conditions: HCT-116, 24 h; how it was run: as §1
[3] = tested on: SNU-398; test: Induction of apoptosis in human SNU398 cells assessed as caspase activation after 24 hrs by HTS assay; type: functional, cell-based; conditions: SNU-398, 24 h; how it was run: as §1
[4] = tested on: T47D; test: Growth inhibition of human T47D cells after 48 hrs; type: functional
How it was run: (§2)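 Cells (ATCC-sourced) exposed to compound for 48 h at 37 °C; CellTiter-Glo reagent added, mixed by agitation, incubated 10–15 min at room temperature, luminescence read. GI50 taken as concentration giving 50% inhibition of cell growth.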

[5] = tested on: HCT-116; test: Growth inhibition of human HCT116 cells after 48 hrs; type: functional; conditions: HCT-116, 48 h; how it was run: as §2
[6] = tested on: SNU-398; test: Growth inhibition of human SNU398 cells after 48 hrs; type: functional; conditions: SNU-398, 48 h; how it was run: as §2
[7] = Inhibition of tubulin polymerization
[8] = tested on: MCF7; test: Cell cycle arrest in human MCF7 cells by accumulation at G2/M phase; type: functional, cell-based

Structure (SMILES) | EC50 [1] | EC50 [2] | EC50 [3] | GI50 [4] | GI50 [5] | GI50 [6] | IC50 [7] | Activity [8]
COc1cc(C2C(C#N)=C(N)Oc3c2ccc2c3ccn2C)cc(OC)c1OC (stereo not given) | 4 nM | 6 nM | 3 nM | – | – | – | – | –
COc1cc(OC)cc(C2C(C#N)=C(N)Oc3c2ccc2c3ccn2C)c1 (stereo not given) | 5 nM | 6 nM | 3 nM | – | – | – | – | –
CC(=O)O[C@H]1C(=O)[C@@]2(C)[C@H]([C@H](OC(=O)c3ccccc3)[C@]3(O)C[C@H](OC(=O)[C@H](O)[C@@H](NC(=O)c4ccccc4)c4ccccc4)C(C)=C1C3(C)C)[C@]1(OC(C)=O)CO[C@@H]1C[C@@H]2O [PACLITAXEL] | 36 nM | 24 nM | 11 nM | – | – | – | – | –
COc1cc(C2C(C#N)=C(N)Oc3c2ccc2c3ccn2C)cc2c1OCO2 (stereo not given) | 17 nM | 15 nM | 12 nM | – | – | – | – | –
COc1cc(C2C(C#N)=C(N)Oc3c2ccc2c3ccn2CO)cc(Br)c1OC (stereo not given) | 3 nM | 3 nM | 2 nM | 2 nM | 4 nM | 1 nM | – | –
COc1cc2c(c(OC)c1OC)-c1ccc(OC)c(=O)cc1[C@@H](NC(C)=O)CC2 [COLCHICINE] | – | 15 nM | 4 nM | 7 nM | – | – | – | –
Cc1cncc(C2C(C#N)=C(N)Oc3c2ccc2c3ccn2C)c1 (stereo not given) | 3 nM | 3 nM | 2 nM | 8 nM | 3 nM | 2 nM | – | –
COc1cc(C2C(C#N)=C(N)Oc3c2ccc2[nH]ccc32)cc(Br)c1OC (stereo not given) | 5 nM | 14 nM | 15 nM | 8 nM | 20 nM | 14 nM | – | –

More lines, in order of falling EC50 [1], values ahead:

EC50 [1] | EC50 [2] | EC50 [3] | GI50 [4] | GI50 [5] | GI50 [6] | IC50 [7] | Structure (SMILES) | Activity [8]
150 nM | 170 nM | 130 nM | – | – | – | – | COc1cc(C2C(C#N)=C(N)Oc3c2ccc2ccn(C)c32)cc(Br)c1OC (stereo not given) | –
43 nM | 44 nM | 38 nM | 7 nM | – | – | – | CC[C@]1(O)C[C@@H]2CN(CCc3c([nH]c4ccccc34)[C@@](C(=O)OC)(c3cc4c(cc3OC)N(C)[C@H]3[C@@](O)(C(=O)OC)[C@H](OC(C)=O)[C@]5(CC)C=CCN6CC[C@]43[C@@H]65)C2)C1 [VINBLASTINE] | –
43 nM | 58 nM | 12 nM | – | – | – | – | CC[C@]1(O)C[C@H]2CN(CCc3c([nH]c4ccccc34)[C@@](C(=O)OC)(c3cc4c(cc3OC)N(C=O)[C@H]3[C@@](O)(C(=O)OC)[C@H](OC(C)=O)[C@]5(CC)C=CCN6CC[C@]43[C@@H]65)C2)C1 [VINCRISTINE] | –
39 nM | 44 nM | 25 nM | – | – | – | – | CCn1ccc2c3c(ccc21)C(c1cc(Br)c(OC)c(OC)c1)C(C#N)=C(N)O3 (stereo not given) | –
30 nM | 54 nM | 27 nM | – | – | – | – | COc1cc(C2C(C#N)=C(N)Oc3c2ccc2[nH]c(C)cc32)cc(Br)c1OC (stereo not given) | –
16 nM | 69 nM | 86 nM | – | – | – | – | COc1cc(C2C(C#N)=C(N)Oc3c2ccc2cc[nH]c32)cc(Br)c1OC (stereo not given) | –
6 nM | 7 nM | 5 nM | – | – | – | – | COc1cccc(C2C(C#N)=C(N)Oc3c2ccc2c3ccn2C)c1 (stereo not given) | –
4 nM | 5 nM | 3 nM | – | – | – | – | COc1cc(C2C(C#N)=C(N)Oc3c2ccc2c3ncn2C)cc(Br)c1OC (stereo not given) | –
3 nM | 3 nM | 3 nM | – | – | – | – | COc1cncc(C2C(C#N)=C(N)Oc3c2ccc2c3ccn2C)c1 (stereo not given) | –
2 nM | 4 nM | 1 nM | 7 nM | 4 nM | 1 nM | – | COc1cc(C2C(C#N)=C(N)Oc3c2ccc2c3CCN2C)cc(Br)c1OC (stereo not given) | –
2 nM | 3 nM | 2 nM | 0.3 nM | 1.4 nM | 0.2 nM | 900 nM | COc1cc(C2C(C#N)=C(N)Oc3c2ccc2c3ccn2C)cc(Br)c1OC (stereo not given) | Active
